# Measurements from different studies.
# Lines come from different studies, so protocols differ.
Compound,target or system,test,test system,conditions,quantity,value
COCC(=O)N1CCC[C@H](C(=O)NCc2nc(-c3ccc(C#N)cc3)cs2)C1,,,"male Sprague-Dawley rat, plasma","oral, 3 mg/kg",AUC,120 µM·h
O=C1CCC(N2C(=O)c3cccc(NCc4cn(Cc5ccc(-c6nc7cc(-c8ccccc8)ccn7c6Nc6ccc(C(=O)O)cc6)cc5)nn4)c3C2=O)C(=O)N1 (stereo not drawn),HCT-116,cell growth or viability,,72 h,CC50,193 µM
O=c1[nH]cc(F)c(=O)[nH]1,PC-9,"cell growth or viability, CCK-8",,50 µM,viability,31.9%
C=C(CC(=O)OCOC(=O)OC(C)C)C(=O)O,,,PAMPA,"10 µM, 4 h, pH 7.4",Papp,< 1 ×10⁻⁶ cm/s
CN(Cc1cn(Cc2ccc(-c3nc4cc(-c5ccccc5)ccn4c3Nc3ccc(C(=O)O)cc3)cc2)nn1)c1cccc2c1C(=O)N(C1CCC(=O)NC1=O)C2=O (stereo not drawn),HCT-116,cell growth or viability,,72 h,CC50,190 µM
COc1cccc2c(N3CCC(CCP(=O)(O)O)CC3)ncnc12,EMT6,,"female BALB/c, tumour","subcutaneous, 50 mg/kg, tumour-bearing",half-life,6.6 h
COCC(=O)N1CCC[C@H](C(=O)NCc2nc(-c3ccccc3)cs2)C1,,,"male Sprague-Dawley rat, plasma","oral, 3 mg/kg",AUC,110 µM·h
C[C@H]1Oc2cc(cnc2N)-c2c(nn(C)c2C#N)CN(C)C(=O)c2ccc(F)cc21,,,"male Sprague-Dawley rat, plasma","oral, 5 mg/kg, single dose",AUC(0-t),1780 ng·h/mL
COc1nc(-c2cccc(-c3ccccc3)c2C)ccc1CNCCNC(=O)CCCCCCCCCCC(=O)N1CCN(CCNC(=O)c2cc3c(=O)n4cccc(C)c4nc3n(CCc3cccs3)c2=N)CC1,,,"male Sprague-Dawley rat, plasma","intraperitoneal, 4 mg/kg",AUC(0-inf),2450 ng·h/mL
